pIC50, pKd, pKi: −log10 of the molar value. ≈ marks a conversion by molar mass, not a printed value. Calls of active or inactive are those of the source. The calls are words filed in the database; no cut-off is given here.
Experiments:
Escherichia coli = experiment: Antibacterial activity against Escherichia coli ATCC 25922 assessed as inhibition of bacterial growth at 20 uM by broth microdilution method; type: functional, organism-based
Procedure, shortened: (§1)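 Broth microdilution in triplicate against a small bacterial panel, with compounds tested at 20 μM for growth inhibition.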

[1] = Metabolic stability in rat liver microsomes assessed as intrinsic clearance at 2 uM measured upto 30 mins by HPLC/MS/MS analysis; type: ADME, Microsome; settings: read-out: CLH
Procedure, shortened: (§2)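 Compounds at 2 μM incubated at 37 °C with 1 mg/mL rat liver microsomes containing NADPH. Parent compound consumption followed over time.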

[2] = tested on: Mycobacterium tuberculosis; experiment: Antibacterial activity against pan-sensitive Mycobacterium tuberculosis H37Rv ATCC 27294 measured after 7 days by resazurin dye based assay; type: functional; settings: H37Rv ATCC 27294, 168 h, time 7 day
Procedure, shortened: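 Resazurin reduction microplate assay (REMA) in Middlebrook 7H9 broth with 10% ADC and 5% DMSO. Compounds come from 2 mg/mL DMSO stocks and are 2-fold serially diluted, top concentration 0.08–40 μg/mL depending on solubility. MIC is the lowest concentration preventing the blue-to-pink colour change. Three independent experiments; the reported value is the modal or the highest value.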

[3] = Solubility of compound in 0.1 M HCl solution at pH 1.2 at 1 mg incubated for 4 hrs under shaking conditions by liquid chromotography; type: physicochemical
Procedure, shortened: (§3)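 1 mg of compound was added to 1 mL of PBS pH 7.4 or 0.1 M HCl, in triplicate. Suspensions were vortexed 1 min, shaken 4 h at 25 °C, then centrifuged 13000 rpm for 15 min at 25 °C. Supernatant was quantified by reverse-phase UHPLC (UV 260–280 nm) against a single-point calibration of compound in DMSO.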

[4] = Cytotoxicity against human HepG2 cells assessed as reduction in cell viability incubated for 72 hrs by neutral red uptake assay; type: toxicity, cell-based
Procedure, shortened: (§4)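 Cells grown in DMEM with 10% FBS. HepG2 seeded at 4 × 10³ and Vero at 2 × 10³ cells/well, 24 h before dosing. Compounds at 1, 5 and 20 μM in 1% DMSO for 72 h at 37 °C, 5% CO2. MTT readout: 5 mg/mL reagent for 4 h, absorbance at 595 nm. Neutral red readout: 25 μg/mL dye for 3 h, then acid-ethanol desorb. Viability is expressed relative to 1% DMSO controls.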

Acinetobacter baumannii = experiment: Antibacterial activity against multidrug-resistant Acinetobacter baumannii clinical isolates assessed as inhibition of bacterial growth at 20 uM by broth microdilution method; type: functional, organism-based; procedure, shortened: as §1
[5] = target: T1, Enoyl-[acyl-carrier-protein] reductase [NADH] (Mycobacterium tuberculosis, UniProt P9WGR1); experiment: Noncompetitive inhibition of Mycobacterium tuberculosis InhA using DD-CoA as substrate assessed as inhibition constant for enzyme-substrate-inhibitor ternary complex in presence of varying concentrations of NADH by double reciprocal plot analysis
T1 sequence (P9WGR1 whole entry): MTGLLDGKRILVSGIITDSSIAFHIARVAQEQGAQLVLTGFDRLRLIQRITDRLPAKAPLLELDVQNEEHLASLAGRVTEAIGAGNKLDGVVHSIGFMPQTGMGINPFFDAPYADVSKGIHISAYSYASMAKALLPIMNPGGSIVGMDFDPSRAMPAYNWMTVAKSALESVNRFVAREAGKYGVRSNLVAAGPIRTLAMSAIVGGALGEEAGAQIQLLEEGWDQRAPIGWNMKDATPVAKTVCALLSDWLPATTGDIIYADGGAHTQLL

[6] = Selectivity index, ratio of CC50 for African green monkey Vero cells by neutral red uptake assay to MIC for pan-sensitive Mycobacterium tuberculosis H37Rv ATCC 27294; type: toxicity, cell-based; settings: read-out: Selectivity Index
[7] = target: T2, Enoyl-[acyl-carrier-protein] reductase [NADH] (Mycobacterium tuberculosis) (UniProt P9WGR1); experiment: Binding affinity to Mycobacterium tuberculosis InhA assessed as gibbs free energy change at 250 uM in presence of NADH by fluorescence spectroscopy
T2 sequence (whole entry): T1 sequence (P9WGR1 whole entry)
Procedure, shortened: (§5)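 Titration of pre-formed MtInhA:NADH complex (2 mL of 3 μM enzyme with 20 μM NADH), adding microliter aliquots of 250 μM ligand stock with dilution kept ≤1%. Intrinsic fluorescence read at 295 nm excitation, 310–500 nm emission. Temperatures 15, 20, 25 and 30 °C. KD is fitted to a hyperbolic isotherm. ΔH°, ΔS° and ΔG° come from van't Hoff analysis of KD across temperatures.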

Klebsiella pneumoniae = experiment: Antibacterial activity against multidrug-resistant Klebsiella pneumoniae clinical isolates assessed as inhibition of bacterial growth at 20 uM by broth microdilution method; type: functional, organism-based; procedure, shortened: as §1
[8] = Metabolic stability in rat liver microsomes assessed as half life at 2 uM measured upto 30 mins by HPLC/MS/MS analysis; type: ADME, Microsome; procedure, shortened: as §2
[9] = target: T1, Enoyl-[acyl-carrier-protein] reductase [NADH]; experiment: Inhibition of Mycobacterium tuberculosis InhA-catalysed chemical reaction in presence of NADH measured for 1 min by UV/Visible spectrophotometry
Procedure, shortened: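 Recombinant MtInhA reaction at 25 °C in 100 mM Pipes pH 7.0, started by adding 2.2 μM enzyme and followed for 1 min. Substrate is DD-CoA, made from 2-trans-dodecenoic acid and CoA.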

[10] = Solubility of compound in PBS at pH 7.4 at 1 mg incubated for 4 hrs under shaking conditions by liquid chromotography; type: physicochemical; procedure, shortened: as §3
[11] = target: T1, Enoyl-[acyl-carrier-protein] reductase [NADH]; experiment: Noncompetitive inhibition of Mycobacterium tuberculosis InhA using DD-CoA as substrate assessed as inhibition constant for enzyme-inhibitor binary complex in presence of varying concentrations of NADH by double reciprocal plot analysis
[12] = Chemical stability in PBS at pH 7.4 assessed as reduction in parent compound at 1 to 10 uM measured after 24 hrs by HPLC-EM/MS analysis; type: physicochemical; settings: dose 1-10 µM, read-out: Drug degradation
Procedure, shortened: (§6)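 Compounds at 1–10 μM incubated 24 h at 37 °C in three media: pH 1.2 (0.1 M HCl), pH 7.4 (PBS) and pH 9.1 (0.1 M NH4HCO3). Remaining parent compound quantified afterward.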

[13] = target: T2, Enoyl-[acyl-carrier-protein] reductase [NADH] (Mycobacterium tuberculosis); experiment: Time dependent inhibition of Mycobacterium tuberculosis InhA
[14] = Chemical stability in 0.1 M NH4HCO3 solution at pH 9.1 assessed as parent compound remaining at 1 to 10 uM measured after 24 hrs by HPLC-EM/MS analysis; type: physicochemical; settings: dose 1-10 µM, read-out: Stability; procedure, shortened: as §6
[15] = target: T1, Enoyl-[acyl-carrier-protein] reductase [NADH]; experiment: Competitive inhibition of Mycobacterium tuberculosis InhA using varying concentrations of DD-CoA as substrate assessed as inhibition constant for enzyme-inhibitor binary complex in presence of NADH by Lineweaver-Burk plot analysis
Procedure, shortened: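 Steady-state kinetics with recombinant MtInhA in 100 mM Pipes pH 7.0 at 25 °C. NADH fixed at 60 μM, DD-CoA varied 15–135 μM, inhibitor at fixed-varied levels of 0.2–4 μM. Kis is fitted to the competitive inhibition equation.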

Staphylococcus aureus = experiment: Antibacterial activity against Staphylococcus aureus ATCC 25923 assessed as inhibition of bacterial growth at 20 uM by broth microdilution method; type: functional, organism-based; procedure, shortened: as §1
[16] = Selectivity index, ratio of CC50 for human HepG2 cells by MTT assay to MIC for pan-sensitive Mycobacterium tuberculosis H37Rv ATCC 27294; type: toxicity; settings: read-out: Selectivity Index
[17] = target: T2, Enoyl-[acyl-carrier-protein] reductase [NADH] (Mycobacterium tuberculosis); experiment: Binding affinity to Mycobacterium tuberculosis InhA assessed as change in entropy at 250 uM in presence of NADH by fluorescence spectroscopy
[18] = Cytotoxicity against African green monkey Vero cells assessed as reduction in cell viability incubated for 72 hrs by MTT assay; type: toxicity, cell-based; settings: chlorocebus sabaeus; procedure, shortened: as §4
[19] = target: T2, Enoyl-[acyl-carrier-protein] reductase [NADH] (Mycobacterium tuberculosis); experiment: Binding affinity to Mycobacterium tuberculosis InhA assessed as change in enthalpy at 250 uM in presence of NADH by fluorescence spectroscopy
[20] = Permeability of compound at 10 uM measured after 5 hrs by PAMPA assay; type: ADME; settings: read-out: permeability
Procedure, shortened: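 PAMPA: compounds at 10 μM in 2% DMSO added to a pH 7.4 donor phase, 5 h at room temperature. Receptor-side concentration (pH 7.4) measured to derive permeation rate. Alprenolol is the analytical control.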

[21] = Selectivity index, ratio of CC50 for human HepG2 cells by neutral red uptake assay to MIC for pan-sensitive Mycobacterium tuberculosis H37Rv ATCC 27294; type: toxicity; settings: read-out: Selectivity Index
[22] = Chemical stability in 0.1 M HCl solution at pH 1.2 assessed as parent compound remaining at 1 to 10 uM measured after 24 hrs by HPLC-EM/MS analysis; type: physicochemical; settings: dose 1-10 µM, read-out: Stability; procedure, shortened: as §6
[23] = Selectivity index, ratio of CC50 for African green monkey Vero cells by MTT assay to MIC for pan-sensitive Mycobacterium tuberculosis H37Rv ATCC 27294; type: toxicity, cell-based; settings: read-out: Selectivity Index
[24] = Cytotoxicity against African green monkey Vero cells assessed as reduction in cell viability incubated for 72 hrs by neutral red uptake assay; type: toxicity, cell-based; settings: chlorocebus sabaeus; procedure, shortened: as §4
[25] = Chemical stability in PBS at pH 7.4 assessed as parent compound remaining at 1 to 10 uM measured after 24 hrs by HPLC-EM/MS analysis; type: physicochemical; settings: dose 1-10 µM, read-out: Stability; procedure, shortened: as §6
[26] = target: T1, Enoyl-[acyl-carrier-protein] reductase [NADH]; experiment: Binding affinity to Mycobacterium tuberculosis InhA assessed as dissociation constant at 250 uM at 25 degreeC in presence of NADH by fluorescence spectroscopy; procedure, shortened: as §5
[27] = Cytotoxicity against human HepG2 cells assessed as reduction in cell viability incubated for 72 hrs by MTT assay; type: toxicity, cell-based; procedure, shortened: as §4

Q: With `CSc1ccc2nc(C)cc(Nc3ccc(N4CCCCC4)cc3)c2c1` as the compound, how does the Activity (Escherichia coli) read?
A: inactive

Q: What about the CLint scaled at 2 µM [1] of the same compound?
A: 60 mL/min/kg

Q: What about the MIC [2] of the same compound?
A: 0.4 µM (≈ 0.145 µg/mL)

Q: What about the solubility thermodynamic at 4 h [3] of the same compound?
A: > 2700 µM

Q: What about the CC50 at 72 h [4] of the same compound?
A: 12200 nM

Q: What about the Activity (Acinetobacter baumannii) of the same compound?
A: inactive

Q: What about the pKi [5] of the same compound?
A: 6.39

Q: What about the selectivity ratio [6] of the same compound?
A: 21.2

Q: And the deltaG [7]?
A: -8.3 kcal/mol

Q: And the Activity (Klebsiella pneumoniae)?
A: inactive

Q: And the half-life at 2 µM [8]?
A: 5.9 min

Q: What about the pIC50 [9] of the same compound?
A: 6.00

Q: What about the solubility thermodynamic at 4 h [10] of the same compound?
A: 38 µM (≈ 13.8 µg/mL)

Q: What about the pKi [11] of the same compound?
A: 6.37

Q: What about the degraded at 24 h, up to 10 µM [12] of the same compound?
A: > 30%

Q: What about the TDI [13] of the same compound?
A: inactive

Q: And the remaining at 24 h, up to 10 µM [14]?
A: 100%

Q: What about the pKi [15] of the same compound?
A: 6.21

Q: And the Activity (Staphylococcus aureus)?
A: inactive

Q: And the selectivity ratio [16]?
A: 14.7

Q: What about the deltaS [17] of the same compound?
A: -55.7 cal/mol/K

Q: What about the CC50 at 72 h [18] of the same compound?
A: 11100 nM

Q: What about the deltaH [19] of the same compound?
A: -25.8 kcal/mol

Q: And the Papp at 5 h, 10 µM [20]?
A: 0.03 ×10⁻⁶ cm/s

Q: And the selectivity ratio [21]?
A: 30.5

Q: And the remaining at 24 h, up to 10 µM [22]?
A: 100%

Q: What about the selectivity ratio [23] of the same compound?
A: 27.7

Q: And the CC50 at 72 h [24]?
A: 8500 nM

Q: And the remaining at 24 h, up to 10 µM [25]?
A: 68%

Q: What about the pKd [26] of the same compound?
A: 6.06

Q: And the CC50 at 72 h [27]?
A: 5900 nM

From ChEMBL document CHEMBL5385869, “Novel 4-aminoquinolines: Synthesis, inhibition of the Mycobacterium tuberculosis enoyl-acyl carrier protein reductase, antitubercular activity, SAR, and preclinical evaluation” (Eur J Med Chem, 2023)
